Consider 19 compounds from ChEMBL document CHEMBL1137218, “Long hydrocarbon chain ether diols and ether diacids that favorably alter lipid disorders in vivo” (J Med Chem, 2004).

Format in all cases: functional
The subject of test [1] is Rattus norvegicus. Description: Percent change from pre-treatment in Triglycerides level at 30 mg/kg after 1 week. The method in brief: (§1)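 Female obese Zucker fatty rats Crl:(Zuc)-faBR, 10–12 weeks old (400–500 g), n=3–4, fed chow. Dosed by oral gavage once daily in 20% EtOH/80% PEG-200 for up to 14 days. Serum taken after a 6 h fast before dosing, at day 7 (orbital plexus) and at day 14 (cardiac puncture). TG by enzymatic kit on analyzer. HDL-C and non-HDL-C from Superose 6 gel-filtration profile area × total cholesterol. Results given as % change from pretreatment.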

The subject of test [2] is Rattus norvegicus. The experiment in a line: Percent change from pre-treatment in Triglycerides level at 30 mg/kg after 2 weeks. The method in brief:
as §1

For test [3], the system named is Rattus norvegicus. Description: Percent change from pre-treatment in HDL-Cholesterol level at 30 mg/kg after 1 week. In short, it runs like this: as §1
The subject of test [4] is Rattus norvegicus. Description: Percent change from pre-treatment in HDL-Cholesterol level at 30 mg/kg after 2 weeks. The method in brief:
as §1

Test [5] concerns Rattus norvegicus. Description: Percent change from pre-treatment in Non HDL-Cholesterol level at 30 mg/kg after 1 week. In short, it runs like this: as §1
The test system of test [6] is Rattus norvegicus. The experiment in a line: Percent change from pre-treatment in Non HDL-Cholesterol level at 30 mg/kg after 2 weeks. In short, it runs like this: as §1
Test [7] is filed under the species Rattus norvegicus. The experiment in a line: In Vitro inhibitory concentration against lipid synthesis in primary rat hepatocyte culture. na=Not active; inhibition of [14C]acetate incorporation into total lipids is less than 50% at 300 uM. The method in brief:
(§2)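 Primary hepatocytes isolated from male Sprague-Dawley rats (Seglen method) and plated on collagen in DMEM with 20% FBS, 100 nM insulin, 25 mM glucose. Medium made serum-free after 4 h, cultured overnight to monolayers. Then 4 h incubation with 0.25 μCi [14C]-acetate/well (1 Ci/mol) and 0–300 μM compound. Lipids extracted into scintillant and counted. IC50 derived from lipid synthesis rates by nonlinear sigmoidal fit.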

For test [8], the species on record is Rattus norvegicus. The experiment in a line: In vitro inhibitory concentration against lipid synthesis in primary rat hepatocyte culture. The method in brief:
as §2

In test [9] the test system is Rattus norvegicus. The experiment in a line: Percent change from pre-treatment triglycerides level at 100 mg/Kg after 1 week. The method in brief: as §1
Test [10] relates to Rattus norvegicus. Description: Percent change from pre-treatment triglycerides level at 100 mg/Kg after 2 weeks. In short, it runs like this: as §1
The test system of test [11] is Rattus norvegicus. Description: Percent change from pre-treatment HDL-Cholesterol level at 100 mg/Kg after 1 week. In short, it runs like this:
as §1

Test [12] relates to Rattus norvegicus. The experiment in a line: Percent change from pre-treatment HDL-Cholesterol level at 100 mg/Kg after 2 weeks. The method in brief:
as §1

Test [13] has as its system Rattus norvegicus. The experiment in a line: Percent change from pre-treatment Non HDL-Cholesterol level at 100 mg/Kg after 1 week. In short, it runs like this:
as §1

The test system of test [14] is Rattus norvegicus. The experiment in a line: Percent change from pre-treatment Non HDL-Cholesterol level at 100 mg/Kg after 2 weeks. In short, it runs like this: as §1
Test [15] deals with Rattus norvegicus. The experiment in a line: Percent change from pre-treatment in Triglycerides level at 97 mg/kg after 1 week. In short, it runs like this:
as §1

Test [16] concerns Rattus norvegicus. The experiment in a line: Percent change from pre-treatment in Triglycerides level at 97 mg/kg after 2 weeks. The method in brief: as §1
Test [17] concerns Rattus norvegicus. Description: Percent change from pre-treatment in HDL-Cholesterol level at 97 mg/kg after 2 weeks. The method in brief: as §1
Test [18] deals with Rattus norvegicus. Description: Percent change from pre-treatment in Non HDL-Cholesterol level at 97 mg/kg after 1 week. In short, it runs like this:
as §1

Test [19] relates to Rattus norvegicus. The experiment in a line: Percent change from pre-treatment in Non HDL-Cholesterol level at 97 mg/kg after 2 weeks. The method in brief: as §1
The subject of test [20] is Rattus norvegicus. The experiment in a line: Percent change from pre-treatment in Triglycerides level at 80 mg/kg after 1 week. The method in brief:
as §1

The subject of test [21] is Rattus norvegicus. Description: Percent change from pre-treatment in Triglycerides level at 80 mg/kg after 2 weeks. In short, it runs like this: as §1
The test system of test [22] is Rattus norvegicus. The experiment in a line: Percent change from pre-treatment in HDL-Cholesterol level at 80 mg/kg after 1 week. In short, it runs like this:
as §1

In test [23] the test system is Rattus norvegicus. The experiment in a line: Percent change from pre-treatment in Non HDL-Cholesterol level at 80 mg/kg after 1 week. In short, it runs like this: as §1
Test [24] deals with Rattus norvegicus. The experiment in a line: Percent change from pre-treatment in Non HDL-Cholesterol level at 80 mg/kg after 2 weeks. The method in brief:
as §1

The subject of test [25] is Rattus norvegicus. Description: Percent change from pre-treatment in HDL-Cholesterol level at 80 mg/kg after 2 weeks. The method in brief:
as §1

The IC50 is the concentration at which inhibition is half-maximal. Lower therefore signals inhibition by little substance. Take `CC(C)(CO)CCCOCCCC(C)(C)CO`: the Change is on record as 21% in the test with Rattus norvegicus [1]; 77% in the test on Rattus norvegicus [2]; -13% with Rattus norvegicus [3]; -8% with Rattus norvegicus [4]; 7% in the test with Rattus norvegicus [5]; 58% in the test with Rattus norvegicus [6]. The IC50 entry in the test listed under Rattus norvegicus [7] is on record as “Not Active”.
As to `CC(C)(CO)CCCCCCCCCC(C)(C)CO`, the IC50 in the test listed under Rattus norvegicus [8] was 4 µM. The Change in the test with Rattus norvegicus [9] is listed as -83%; with Rattus norvegicus [10], -82%; in the test with Rattus norvegicus [11], 189%; in the test on Rattus norvegicus [12], 137%; in the test on Rattus norvegicus [13], -67%; in the test on Rattus norvegicus [14], -75%.
Turning to `CC(C)(CO)CCCCCCCCCCCC(C)(C)CO`, the concentration for half-maximal inhibition (IC50) in the test listed under Rattus norvegicus [8] came to 4 µM. Moreover, the Change with Rattus norvegicus [9] is -70%; with Rattus norvegicus [10] it was -35%; with Rattus norvegicus [11] it was -5%; in the test on Rattus norvegicus [12], -1%; with Rattus norvegicus [13], -20%; in the test with Rattus norvegicus [14], 48%.
In the test filed under Rattus norvegicus [8], `CC(C)(CO)CCCC1CCC(CCCC(C)(C)CO)O1` (centres undefined) came in with an IC50 of 9 µM. Further, the Change in the test on Rattus norvegicus [15] was -49%; in the test on Rattus norvegicus [16] it was -13%; in the test with Rattus norvegicus [17] it was 140%; in the test with Rattus norvegicus [18] it was 11%; with Rattus norvegicus [19] it was 31%.
In the case of `CC(C)(Cc1cccc(Oc2cccc(CC(C)(C)C(=O)O)c2)c1)C(=O)O`, in the test filed under Rattus norvegicus [8], the IC50 stood at 53 µM. Further, the Change with Rattus norvegicus [9] was -46%; in the test with Rattus norvegicus [10], -27%; in the test with Rattus norvegicus [11], 20%; in the test with Rattus norvegicus [12], 16%; in the test on Rattus norvegicus [13] it was -59%; in the test on Rattus norvegicus [14] it was -21%.
Regarding `CC(C)(CO)CCCCOCCCCC(C)(CO)c1ccccc1` (centres undefined), the IC50 in the test listed under Rattus norvegicus [8] worked out at 5 µM. For the same compound, the Change is reported as -61% in the test with Rattus norvegicus [9]; -45% in the test on Rattus norvegicus [10]; 26% in the test with Rattus norvegicus [11]; 52% in the test on Rattus norvegicus [12]; -55% in the test on Rattus norvegicus [13]; -13% in the test with Rattus norvegicus [14].
In the case of `CC(CO)(CCCCOCCCC(C)(CO)c1ccccc1)c1ccccc1` (centres undefined), the Change in the test on Rattus norvegicus [1] is -1%; in the test on Rattus norvegicus [2], 21%; in the test with Rattus norvegicus [3] it was -2%; in the test on Rattus norvegicus [4], -20%; with Rattus norvegicus [5], 16%; in the test on Rattus norvegicus [6], 45%. Besides, the IC50 entry in the test filed under Rattus norvegicus [7] is reported as “Not Active”.
As to `CC(C)(CCCCOCCCCC(C)(C)COC1CCCCO1)COC1CCCCO1` (centres undefined), in the test filed under Rattus norvegicus [8], half-maximal inhibition (IC50) required 20 µM. Besides, the Change is recorded as -1% in the test with Rattus norvegicus [9]; 22% with Rattus norvegicus [10]; 43% with Rattus norvegicus [11]; 79% with Rattus norvegicus [12]; 46% in the test with Rattus norvegicus [13]; 92% in the test with Rattus norvegicus [14].
`CC(C)(CCCOCCOCCCC(C)(C)C(=O)O)C(=O)O` came in with an IC50 in the test filed under Rattus norvegicus [8] of 72 µM. Also, the Change with Rattus norvegicus [9] is recorded as -24%; in the test with Rattus norvegicus [10], -13%; with Rattus norvegicus [11] it was -6%; in the test with Rattus norvegicus [12] it was -4%; in the test with Rattus norvegicus [13], -38%; with Rattus norvegicus [14], -13%.
The compound `CC(C)(CO)CCCCCOCCCCC(C)(C)CO` displayed an IC50 in the test filed under Rattus norvegicus [8] of 11 µM. Besides, the Change with Rattus norvegicus [1] is recorded as -66%; in the test with Rattus norvegicus [2], -77%; in the test with Rattus norvegicus [3] it was 71%; in the test on Rattus norvegicus [5], -26%; with Rattus norvegicus [6], 17%.
In turn, `CC(C)(CCCCCCCCCCCC(C)(C)C(=O)O)C(=O)O` registered an IC50 in the test filed under Rattus norvegicus [8] of 7 µM. In addition, the Change with Rattus norvegicus [9] was -89%; in the test with Rattus norvegicus [10], -87%; in the test on Rattus norvegicus [11] it was -14%; in the test on Rattus norvegicus [12], -6%; in the test with Rattus norvegicus [13], -66%; in the test with Rattus norvegicus [14] it was -60%.
In the test filed under Rattus norvegicus [8], `CC(C)(CCCCOCCCCC(C)(C)CCC(=O)O)CCC(=O)O` gave an IC50 of 22 µM. Further, the Change with Rattus norvegicus [9] is listed as -80%; in the test with Rattus norvegicus [10] it was -73%; with Rattus norvegicus [11] it was 13%; in the test with Rattus norvegicus [12], 39%; in the test with Rattus norvegicus [13], -50%; in the test on Rattus norvegicus [14], -30%.
With `CC(C)(CO)CCCOCCOCCCC(C)(C)CO`, the Change in the test on Rattus norvegicus [9] was -9%; in the test on Rattus norvegicus [10], 6%; in the test on Rattus norvegicus [11], 3%; with Rattus norvegicus [12], 10%; in the test on Rattus norvegicus [13], 33%; in the test with Rattus norvegicus [14] it was 45%. Besides, the IC50 result in the test filed under Rattus norvegicus [7] is “Not Active”.
As for `CC(C)(CCOCCCOCCC(C)(C)C(=O)O)C(=O)O`, the Change is given as 5% in the test with Rattus norvegicus [20]; 46% with Rattus norvegicus [21]; -18% in the test with Rattus norvegicus [22]; -10% in the test with Rattus norvegicus [23]; 15% in the test on Rattus norvegicus [24]; -5% in the test with Rattus norvegicus [25].
In the test listed under Rattus norvegicus [8], `CC(C)(CO)CCCCOCCCCC(C)(C)COC1CCCCO1` (centres undefined) yielded an IC50 of 11 µM. Besides, the Change in the test with Rattus norvegicus [9] is given as -69%; in the test on Rattus norvegicus [10] it was -63%; in the test with Rattus norvegicus [11], 130%; with Rattus norvegicus [12], 152%; with Rattus norvegicus [13] it was -28%; with Rattus norvegicus [14] it was -14%.
In the test filed under Rattus norvegicus [8], `CC(C)(CO)Cc1cccc(Oc2cccc(CC(C)(C)CO)c2)c1` displayed an IC50 of 98 µM. Further, the Change in the test with Rattus norvegicus [9] is -32%; in the test on Rattus norvegicus [10], -54%; with Rattus norvegicus [11], 17%; in the test with Rattus norvegicus [12], 25%; in the test on Rattus norvegicus [13], -50%; in the test on Rattus norvegicus [14] it was -50%.
For the compound `CC(C)(CO)CCCC1CCCC(CCCC(C)(C)CO)O1` (centres undefined), the IC50 in the test filed under Rattus norvegicus [8] amounted to 39 µM. Besides, the Change in the test with Rattus norvegicus [9] is -74%; with Rattus norvegicus [10], -46%; in the test with Rattus norvegicus [11], 75%; in the test on Rattus norvegicus [13] it was -70%; in the test on Rattus norvegicus [14], -31%.
Take `CC(CO)(CCCOCCCC(C)(CO)c1ccccc1)c1ccccc1` (centres undefined): in the test listed under Rattus norvegicus [8], the IC50 turned out to be 130 µM. Further, the Change with Rattus norvegicus [9] is reported as -27%; in the test on Rattus norvegicus [10], -18%; with Rattus norvegicus [11], 7%; in the test with Rattus norvegicus [12] it was 5%; in the test on Rattus norvegicus [13], -32%; with Rattus norvegicus [14], -26%.
In the test listed under Rattus norvegicus [8], `CC(C)(CO)CCCCOCCCC(C)(C)CO` displayed an IC50 of 17 µM. The Change was 21% with Rattus norvegicus [1]; 32% in the test with Rattus norvegicus [2]; 24% in the test with Rattus norvegicus [3]; 40% in the test on Rattus norvegicus [4]; 44% in the test with Rattus norvegicus [5]; 74% with Rattus norvegicus [6].
